Rows were chosen to be rich in hits. Some 4.5% of all compounds tested hit in one or more screens of this group.
HCV NS3 hel inh: HCV NS3 helicase inhibition. 290,000 tested, 0.56% active. NS3 helicase DNA unwinding, Cy5 molecular beacon fluorescence. inhibition, % at 10.9 µM;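 active = inhibition above the mean of all tested compounds plus 3 SD, set per campaign, cut at about 35% in these data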;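 note: 0% = DMSO wells and 100% = thioflavine S control wells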
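System: NS3 helicase fragment of HCV / Schedule: 1 h at 25 °C / Control set: DMSO alone as 0% and 110 µM thioflavine S as 100% / Reagent: Cy5/quencher beacon DNA duplex and ATP to start / Technique: Cy5 fluorescence / Replication: singlicate / Evaluation: % inhibition of end-to-start signal ratio versus controls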
UPR CHOP act: apoptotic UPR (CHOP) activation. CHO-CHOP luciferase reporter, luminescence; percent of tunicamycin response over DMSO baseline. activation, % at 10 µM. 330,000 tested, 0.34% active. AID 449763;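 active = at 10 µM dose, activation of 40% or more, normalized to positive control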;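 note: 100% = tunicamycin at 10 µg/mL and 0% = DMSO alone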
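System: CHO-CHOP luciferase reporter cell line; amount: 500 cells/well; buffer or medium: F12 medium containing 10% fetal bovine serum; incubation: 6 h compound exposure at 37 °C after overnight seeding; measured by: luciferase luminescence after 10 min with Steady-Glo reagent; evaluation: % reporter activation, DMSO baseline versus tunicamycin full activation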
XBP1 UPR activ: activators of adaptive arm of unfolded protein response (XBP1); CHO-XBP1 luciferase reporter, IRE1-XBP1 UPR activation, luminescence; percent of tunicamycin response, DMSO as zero; activation, % at 20 µM; 330,000 tested, 0.33% active; AID 463104;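 active = versus positive control, 20 µM dose yields 30% or more activation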;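 note: 100% = tunicamycin at 10 µg/mL and 0% = DMSO only wells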
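Material – CHO cell line with stable XBP1 luciferase reporter · Buffer or medium – F12 plus 10% FBS · Compound – single point, 20 µM final compound, 1% DMSO · Schedule – 16-18 h cell attachment at 37 °C, then 6 h compound exposure · Signal – Steady-Glo luminescence read · Benchmarks – high control tunicamycin 10 µg/mL final, low control DMSO vehicle only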
p97 ATPase inh: human p97 ATPase inhibition; P55072; recombinant p97 ATPase, Kinase-Glo ATP luminescence, 3 h; inhibition, % at 8 µM; 220,000 tested, 0.42% active; in the data active = inhibition above about 15%;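 note: 0% = DMSO vehicle and 100% = wells lacking enzyme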
Target sequence (P55072 whole entry, looked up): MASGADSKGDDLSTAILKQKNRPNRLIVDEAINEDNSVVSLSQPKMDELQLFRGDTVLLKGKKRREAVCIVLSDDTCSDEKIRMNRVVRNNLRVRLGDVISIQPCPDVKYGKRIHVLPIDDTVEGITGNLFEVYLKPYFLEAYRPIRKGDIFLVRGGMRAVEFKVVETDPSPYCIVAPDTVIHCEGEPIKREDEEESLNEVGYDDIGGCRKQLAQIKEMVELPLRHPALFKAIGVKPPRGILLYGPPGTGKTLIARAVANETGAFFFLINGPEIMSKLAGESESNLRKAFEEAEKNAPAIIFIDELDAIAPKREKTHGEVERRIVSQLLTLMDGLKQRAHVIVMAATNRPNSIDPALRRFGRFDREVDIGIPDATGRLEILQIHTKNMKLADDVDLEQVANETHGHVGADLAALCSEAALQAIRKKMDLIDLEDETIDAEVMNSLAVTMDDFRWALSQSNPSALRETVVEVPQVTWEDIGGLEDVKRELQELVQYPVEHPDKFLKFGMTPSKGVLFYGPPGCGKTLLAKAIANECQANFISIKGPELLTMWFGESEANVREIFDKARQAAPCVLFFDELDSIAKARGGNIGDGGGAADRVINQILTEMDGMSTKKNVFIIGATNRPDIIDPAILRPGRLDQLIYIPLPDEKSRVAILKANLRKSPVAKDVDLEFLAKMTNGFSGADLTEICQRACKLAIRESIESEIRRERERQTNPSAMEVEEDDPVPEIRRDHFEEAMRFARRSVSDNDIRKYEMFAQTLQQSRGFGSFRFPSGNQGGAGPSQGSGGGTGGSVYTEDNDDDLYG
CHOP inh: CHOP inhibition in unfolded protein response; CHO-K1 CHOP-promoter luciferase, tunicamycin-induced, 15-18 h; inhibition, % at 10 µM; 220,000 tested, 3.8% active; AID 2732;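 active = compounds that reduced the stress-induced luciferase reporter signal by more than about 70% of percent inhibition, limit read from the data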;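 note: 0% = tunicamycin plus vehicle and 100% = wells without tunicamycin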
PfM18AAP inh: PfM18AAP enzyme inhibition. inhibition, % at 7.35 µM. AID 1822. recombinant PfM18AAP, H-Glu-NHMec fluorogenic cleavage. 290,000 tested, 1.2% active;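 active = inhibition above the campaign mean inhibition over all tested compounds plus 3 SD, cut at about 28% in these data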;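 note: 0% = plate median of test compound wells and 100% = 2 mM ZnCl2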
NS3 hel confirm: confirmation of Hepatitis C virus NS3 helicase inhibitors; inhibition, % at 10.9 µM; NS3 helicase DNA unwinding, Cy5 molecular beacon fluorescence; shares compounds with HCV NS3 hel inh; 1,600 tested, 31% active;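 active = inhibition above the mean of all tested compounds plus 3 SD, cutoff set per campaign, cut at about 36% in these data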
DNA FID counter: displaces DNA intercalator in HCV helicase counter-screen; 1,600 tested, 4% active; inhibition, % at 7.9 µM; shares compounds with HCV NS3 hel inh; DNA fluorescent intercalator displacement, fluorescence; AID 1945; in the data active = inhibition above about 37%;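 note: 0% = vehicle and 100% = reference compound; higher means more displacement of ethidium bromide from the DNA hairpin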
The depositor's hits bear a star.

For Cc1cccc(C)c1NC(=O)C(C)Sc1n[nH]c(-c2ccncc2)n1 (configuration not stated) the results were HCV NS3 hel inh 5, UPR CHOP act 0, XBP1 UPR activ -2 and PfM18AAP inh 1.
Screening COC(=O)C1=NN(C(=O)c2ccc(Cl)cc2)C(O)(c2ccccc2)C1 (configuration not stated) returned HCV NS3 hel inh 44*, UPR CHOP act -1, XBP1 UPR activ -1, p97 ATPase inh 4, CHOP inh 9, PfM18AAP inh 25, NS3 hel confirm -6 and DNA FID counter -10.
For O=C(N/N=C/c1cccc(OCC(=O)N2CCCC2)c1)C(=O)Nc1ccccc1F the results were HCV NS3 hel inh 8, UPR CHOP act 2, XBP1 UPR activ -2, p97 ATPase inh -1, CHOP inh 26 and PfM18AAP inh -10.
COc1ccc(NC(=O)CCCCCn2nnc3ccccc3c2=O)cc1OC was read as HCV NS3 hel inh -12, UPR CHOP act -1, XBP1 UPR activ -2 and PfM18AAP inh -10.
Screening Clc1ccccc1C1=CC(c2ccco2)n2ncnc2N1 (configuration not stated) returned HCV NS3 hel inh 41*, UPR CHOP act -2, XBP1 UPR activ 0, p97 ATPase inh -2, CHOP inh 5, PfM18AAP inh -1, NS3 hel confirm 5 and DNA FID counter -12.
`CN(CC(=O)Nc1cccc(F)c1)C(=O)c1cc(S(=O)(=O)N2CCCCC2)ccc1N1CCOCC1` gave UPR CHOP act 1 and XBP1 UPR activ -1.
For O=C1CCC(C(=O)OCC(=O)N2N=C3/C(=C/c4ccccc4)CCCC3C2c2ccccc2)N1 (configuration not stated) the results were HCV NS3 hel inh 13, UPR CHOP act -3, XBP1 UPR activ -1, p97 ATPase inh -10, CHOP inh 41 and PfM18AAP inh 14.
Screening O=C(c1ccco1)N1CCN(C(=O)c2[nH]ncc2[N+](=O)[O-])CC1 returned HCV NS3 hel inh 37*, UPR CHOP act -1, XBP1 UPR activ 1, p97 ATPase inh 1, CHOP inh 2, PfM18AAP inh 21, NS3 hel confirm -17 and DNA FID counter 6.
Screening O=C(NNc1cc(C(F)(F)F)nc2ccccc12)Nc1cccc(Cl)c1 returned HCV NS3 hel inh -9, UPR CHOP act 1, XBP1 UPR activ -2, p97 ATPase inh 1, CHOP inh 13 and PfM18AAP inh 27.
O=C(CSc1nc2ccccc2n1Cc1ccccc1Cl)N/N=C/c1ccccc1C(=O)O was read as HCV NS3 hel inh 40*, UPR CHOP act 0, XBP1 UPR activ -2, p97 ATPase inh -5, CHOP inh 11, PfM18AAP inh 2, NS3 hel confirm 50* and DNA FID counter -15.
Screening CC(C)CC(=O)C1=C(O)C(=O)N(Cc2ccccc2)C1c1ccccc1 (configuration not stated) returned HCV NS3 hel inh 36*, UPR CHOP act 1, XBP1 UPR activ -2, PfM18AAP inh -8, NS3 hel confirm -26 and DNA FID counter -12.
`O=C(CCN1C(=O)CSc2ccccc21)Nc1ccc(OC(F)(F)F)cc1` gave UPR CHOP act 1 and XBP1 UPR activ 2.
`O=C(NCc1ccco1)c1ccc(N2CCCCC2)c([N+](=O)[O-])c1` gave HCV NS3 hel inh 50*, UPR CHOP act 6, XBP1 UPR activ 4, p97 ATPase inh -3, CHOP inh 70*, PfM18AAP inh 1, NS3 hel confirm -9 and DNA FID counter -11.
For COc1ccc(NC(=O)c2cc3cc(OC)ccc3oc2=O)cc1 the results were UPR CHOP act 3 and XBP1 UPR activ 0.
`CC(=O)N1CCN(C(=O)C(Cc2c[nH]c3ccccc23)NC(=O)c2ccccc2Cl)CC1` (configuration not stated) gave HCV NS3 hel inh 2, UPR CHOP act 1, XBP1 UPR activ 4 and PfM18AAP inh -9.
Screening CCOc1ccc(-c2ccc(/C=C3/C(=N)N4C(C)=CSC4=NC3=O)o2)c([N+](=O)[O-])c1 returned HCV NS3 hel inh 48*, UPR CHOP act 4, XBP1 UPR activ 3, p97 ATPase inh -1, CHOP inh 88*, PfM18AAP inh 8, NS3 hel confirm -3 and DNA FID counter 2.
`Cc1ccc(/C=C2/NC(=O)N(Cc3ccccc3)C2=O)s1` gave HCV NS3 hel inh 1, UPR CHOP act -1, XBP1 UPR activ -1, p97 ATPase inh 1, CHOP inh 44 and PfM18AAP inh -4.
COc1ccccc1N1CCN(C2CCCN(C(=O)c3ccsc3)C2)CC1 (configuration not stated) was read as HCV NS3 hel inh -12, UPR CHOP act 0, XBP1 UPR activ -1 and PfM18AAP inh -5.
`O=C(O)CN1C(=O)/C(=C\c2ccccc2OCc2ccc(Cl)cc2)SC1=S` gave HCV NS3 hel inh 43*, UPR CHOP act 3, XBP1 UPR activ -3, PfM18AAP inh 10, NS3 hel confirm 70* and DNA FID counter 33.
`CCCCc1cc(=O)oc2cc(C)cc(OCC(=O)Nc3ccccn3)c12` gave HCV NS3 hel inh 2, UPR CHOP act 2, XBP1 UPR activ 0 and PfM18AAP inh 4.
Cn1c(SCC(=O)NC2CCCC2)nnc1-c1ccco1 was read as HCV NS3 hel inh 7, UPR CHOP act 1, XBP1 UPR activ 3 and PfM18AAP inh -1.
For C(=C\c1ccco1)/C1=NN(c2ccccc2)C(c2ccco2)C1 (configuration not stated) the results were HCV NS3 hel inh 46*, UPR CHOP act 7, XBP1 UPR activ 5, p97 ATPase inh 6, CHOP inh 74*, PfM18AAP inh 9, NS3 hel confirm 58* and DNA FID counter 8.
For COc1ccc(OC)c(NC(=O)CSc2ccc(-c3ccco3)nn2)c1 the results were HCV NS3 hel inh 45*, UPR CHOP act 0, XBP1 UPR activ -4, PfM18AAP inh -23, NS3 hel confirm -20 and DNA FID counter -13.
Screening Cc1cc(C)c(NC(=O)c2ccc(CNS(=O)(=O)c3cc(C(F)(F)F)ccc3Cl)cc2)c(C)c1 returned HCV NS3 hel inh 36*, UPR CHOP act -1, XBP1 UPR activ -3, p97 ATPase inh -5, CHOP inh 50, PfM18AAP inh 0, NS3 hel confirm -4 and DNA FID counter -14.
Screening O=C(COc1ccc2c(-c3ccccc3)cc(=O)oc2c1)NCC(O)c1ccccc1 (configuration not stated) returned HCV NS3 hel inh -4, UPR CHOP act 1, XBP1 UPR activ 2 and PfM18AAP inh -3.
Screening Cc1ccc(-c2nn3c(C)nnc3s2)cc1NC(=O)c1ccc(-c2cccc(Cl)c2)o1 returned HCV NS3 hel inh 60*, UPR CHOP act 2, XBP1 UPR activ -1, p97 ATPase inh 7, CHOP inh 50, PfM18AAP inh 14, NS3 hel confirm -8 and DNA FID counter -27.
